APOBEC3A inh = blocks human APOBEC3A ssDNA deamination; P31941; 0.41% of 330,000 active; inhibition, % at 20 µM; recombinant A3A, FAM/TAMRA ssDNA deamination fluorescence;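 active = at least 40% inhibition at 20 µM here, with at most 30% in a related deaminase screen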;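 also: plate controls were A3A with DMSO for no effect and wells lacking A3A enzyme for full effect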
Target sequence (P31941 whole entry, looked up): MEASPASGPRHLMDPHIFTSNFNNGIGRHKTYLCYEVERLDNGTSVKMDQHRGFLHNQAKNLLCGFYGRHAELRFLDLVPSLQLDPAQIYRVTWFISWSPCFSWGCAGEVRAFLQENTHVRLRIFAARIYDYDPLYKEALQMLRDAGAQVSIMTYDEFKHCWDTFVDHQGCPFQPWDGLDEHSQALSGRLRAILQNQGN
ABHD5 PLIN5 PPI = inhibitors of human ABHD5-perilipin-5 interaction; 0.78% of 360,000 active; Q00G26+Q8WTS1; inhibition, % at 4 µM; Split G. princeps luciferase complementation, luminescence, 4 h;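 active = inhibition above the mean inhibition across every tested compound plus 3 SD, cut at about 22% in these data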;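 also: 0% = DMSO only wells and the 100% control is not disclosed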
A3G deaminase = inhibitors of human APOBEC3G DNA deaminase | inhibition, % at 20 µM | 0.28% of 330,000 active | recombinant A3G, ssDNA deamination FAM/TAMRA fluorescence | AID 493012;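 active = inhibition of at least 40% at 20 µM, with no more than 30% in the related APOBEC3A deaminase screen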;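 also: plate controls were DMSO wells with A3G for no effect and wells lacking A3G enzyme for full effect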
Target sequence (Q9HC16 whole entry, looked up): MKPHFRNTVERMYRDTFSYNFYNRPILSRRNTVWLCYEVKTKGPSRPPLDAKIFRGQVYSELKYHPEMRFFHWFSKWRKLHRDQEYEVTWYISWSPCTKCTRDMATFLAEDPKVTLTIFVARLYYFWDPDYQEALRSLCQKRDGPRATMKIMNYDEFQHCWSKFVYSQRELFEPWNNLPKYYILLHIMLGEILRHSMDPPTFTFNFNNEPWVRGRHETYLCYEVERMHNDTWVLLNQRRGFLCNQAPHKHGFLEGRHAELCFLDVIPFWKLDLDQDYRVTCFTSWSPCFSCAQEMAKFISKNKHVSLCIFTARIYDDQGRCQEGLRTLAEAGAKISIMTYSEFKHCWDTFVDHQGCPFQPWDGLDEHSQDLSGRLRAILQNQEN
FN deposition inh = fibronectin deposition inhibition; 0.086% of 350,000 active; inhibition, % at 12.6 µM; AH1F fibroblasts, Alexa488-fibronectin deposition fluorescence, overnight;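 active = mean inhibition across replicates of 30% or more, regardless of how many single replicates reach that level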;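 also: positive control wells lacked labelled fibronectin entirely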
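material = AH1F fibroblast monolayer depositing Alexa488-labelled fibronectin into matrix | amount = 10000 AH1F cells/well | buffer or medium = DMEM plus 2% serum, read in PBS | incubation = 1 h cell adhesion before compound, then overnight fibronectin incubation | detection = fluorescence at 485 nm excitation, 525 nm emission | evaluation = percent inhibition as loss of matrix-bound fibronectin fluorescence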
APOBEC3A confirm = APOBEC3A (human) deaminase inhibition, confirmed; 63% of 1,400 active; recombinant A3A, ssDNA deaminase UDG fluorescence assay; inhibition, % at 20 µM; shares compounds with APOBEC3A inh;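 active = inhibition reaching a set limit, 80% of the first screen's cutoff, at 20 µM in any replicate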;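 also: plate controls were DMSO wells with A3A for no effect and wells lacking A3A enzyme for full effect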
UDG A3A counter = counter-screen for APOBEC3A inhibitors: UDG; shares compounds with APOBEC3A inh; UDG counterscreen, FAM/TAMRA uracil oligo fluorescence; inhibition, % at 20 µM; 1,000 tested, under 10 active; AID 504714; call rule not given here
The depositor's hits bear a star. Compounds with a hit are over-represented: about 1.2% of the library has one in this group of screens.

`CN(C)CC(=O)Nc1ccc2c(c1)[C@@H]1C[C@H](CC(=O)NCc3ccccc3F)O[C@H](CO)[C@@H]1O2` gave FN deposition inh -8.
O=C(/C=C/c1cccc([N+](=O)[O-])c1)Nc1ccc(NC(=O)c2cccs2)cc1 was read as APOBEC3A inh 2, ABHD5 PLIN5 PPI -7 and A3G deaminase -5.
C#CCOCCOCCOCCNc1nc(N2CCOCC2)nc(N2CCN(C(=O)CCCCCCCCCCNC(=O)[C@H](CO)n3cc(CCCSC)nn3)CC2)n1 was read as APOBEC3A inh -1, ABHD5 PLIN5 PPI 16, A3G deaminase 1 and FN deposition inh -4.
For Cc1nc2ccc(NC(=O)C3COc4ccccc4O3)cc2s1 (configuration not stated) the results were APOBEC3A inh 49*, ABHD5 PLIN5 PPI 3, A3G deaminase 16, FN deposition inh 5, APOBEC3A confirm 60* and UDG A3A counter 2.
`O=C(c1cc2cc([N+](=O)[O-])ccc2oc1=O)n1cccn1` gave APOBEC3A inh 59*, ABHD5 PLIN5 PPI -4, A3G deaminase 21, FN deposition inh 0 and APOBEC3A confirm 39*.
Screening CSc1ccc(S(=O)(=O)N2CCC(C(=O)NCc3ccccn3)CC2)cc1 returned APOBEC3A inh 59*, ABHD5 PLIN5 PPI 5, A3G deaminase 21, FN deposition inh 0, APOBEC3A confirm 53* and UDG A3A counter -2.
For COc1ccc(N2CC(C(=O)NCc3ccco3)CC2=O)cc1 (configuration not stated) the results were APOBEC3A inh 41*, ABHD5 PLIN5 PPI 6, A3G deaminase -1, FN deposition inh -5, APOBEC3A confirm 46* and UDG A3A counter 4.
COc1ccc(NC(=O)/C=C/c2cccc(Br)c2)cn1 was read as APOBEC3A inh 41*, ABHD5 PLIN5 PPI 5, A3G deaminase -7, FN deposition inh -5, APOBEC3A confirm 15* and UDG A3A counter 1.
`COC(=O)[C@@]1(Cc2ccc(F)cc2)[C@H]2c3cc(C(=O)N(C)C)n(CCO)c3C[C@H]2CN1C(=O)c1ccccc1` gave ABHD5 PLIN5 PPI 8.
Screening CC(C)NC(=O)N(C)C[C@@H]1Oc2c(NS(C)(=O)=O)cccc2C(=O)N([C@H](C)CO)C[C@H]1C returned FN deposition inh -1.
For C[N+](C)(C)CCCCCCC(=O)/C=N/O the results were APOBEC3A inh 61*, ABHD5 PLIN5 PPI 4, A3G deaminase 15, FN deposition inh -9, APOBEC3A confirm 67* and UDG A3A counter 5.
For Cc1cc(C)nc(SCc2nnc(SCC(=O)Nc3ccc(Cl)c(C(F)(F)F)c3)o2)n1 the results were APOBEC3A inh 70*, ABHD5 PLIN5 PPI -3, A3G deaminase -2, APOBEC3A confirm -3 and UDG A3A counter 19.
Cc1nc2ccc(C(=O)O)cc2c2c1CC(C)S2 (configuration not stated) was read as APOBEC3A inh 43*, ABHD5 PLIN5 PPI -7, A3G deaminase 13, APOBEC3A confirm 46* and UDG A3A counter 4.
For CC(/C=N/NC(=O)Cn1cnc2c1c(=O)n(C)c(=O)n2C)=C\c1ccco1 the results were APOBEC3A inh 3, ABHD5 PLIN5 PPI 7, A3G deaminase -5 and FN deposition inh 2.
Screening O=C(C[C@H]1C[C@H]2c3cc(NC(=O)Cc4ccncc4)ccc3O[C@H]2[C@H](CO)O1)NCc1cccnc1 returned FN deposition inh -3.
Screening C/C(=N\NC(=O)CN1CCCCC1)c1ccccc1O returned APOBEC3A inh 40*, ABHD5 PLIN5 PPI -4, A3G deaminase 11, FN deposition inh 12 and APOBEC3A confirm 20.
CCCC(=O)Nc1ccc2nc(SCC(=O)Nc3ccc(N4CCOCC4)c(Cl)c3)sc2c1 was read as APOBEC3A inh 63*, ABHD5 PLIN5 PPI 4, A3G deaminase 12, APOBEC3A confirm 46* and UDG A3A counter -3.
Nc1ccc2nc(SCC(=O)Nc3ccc(N4CCOCC4)c(Cl)c3)sc2c1 was read as APOBEC3A inh 41*, ABHD5 PLIN5 PPI -5, A3G deaminase 13, FN deposition inh 8, APOBEC3A confirm 55* and UDG A3A counter -2.
Screening Cc1cccc(C(=O)Nc2ccc(S(=O)(=O)N3CCOCC3)cc2C)c1 returned APOBEC3A inh 43*, ABHD5 PLIN5 PPI 7, A3G deaminase 13, FN deposition inh 5, APOBEC3A confirm 52* and UDG A3A counter -1.
For CC1(C)Oc2ccc3ccc(=O)oc3c2C(/C=N/O)=C1Cl the results were APOBEC3A inh 67*, ABHD5 PLIN5 PPI -2, A3G deaminase 8, FN deposition inh 4, APOBEC3A confirm 54* and UDG A3A counter -2.
`C[C@@H]1CN([C@H](C)CO)C(=O)c2cc(C#CC3CCCCC3)cnc2O[C@@H]1CN(C)C` gave FN deposition inh -6.
`CC12CCC(C[N+](C)(C)C1)C2(C)C` (configuration not stated) gave APOBEC3A inh 65*, ABHD5 PLIN5 PPI 1, A3G deaminase 20, APOBEC3A confirm 69* and UDG A3A counter -2.
`Cc1ccc(N2C(SCC(=O)O)=NC(=Nc3cccc(C)c3)C23CCCC3)cc1` gave APOBEC3A inh 44*, ABHD5 PLIN5 PPI -2, A3G deaminase 5, FN deposition inh 0, APOBEC3A confirm 15* and UDG A3A counter -2.
`O=C1CCCCn2cc(nn2)COC[C@@H](c2ccccc2)N1` gave FN deposition inh -10.
`O=C(CSc1ncccn1)N1CCN(C(c2ccccc2)c2ccccc2)CC1` gave APOBEC3A inh 47*, ABHD5 PLIN5 PPI 1, A3G deaminase 8, FN deposition inh 14, APOBEC3A confirm 70* and UDG A3A counter -2.
Cn1nnnc1SCC(=O)Nc1ccc(Br)cc1Cl was read as APOBEC3A inh 50*, ABHD5 PLIN5 PPI 2, A3G deaminase 15, APOBEC3A confirm 49* and UDG A3A counter -1.
For CCC1CCCCN1C(=O)COc1ccccc1NC(C)=O (configuration not stated) the results were APOBEC3A inh 41*, ABHD5 PLIN5 PPI 1, A3G deaminase 11, FN deposition inh -1 and APOBEC3A confirm 3.
`CCCNC(=O)NS(=O)(=O)c1ccc(Cl)cc1` gave APOBEC3A inh 1, ABHD5 PLIN5 PPI 1, A3G deaminase 2 and FN deposition inh 5.
`COc1ccc(NC(=O)/C(C#N)=C/c2ccc(Br)o2)cc1` gave APOBEC3A inh 67*, ABHD5 PLIN5 PPI 9, A3G deaminase 27, FN deposition inh -3 and APOBEC3A confirm 58*.
Screening Cc1cccc(NC(=O)CN2C(=O)NC3(CCCCCCC3)C2=O)c1C returned APOBEC3A inh -3, ABHD5 PLIN5 PPI -1, A3G deaminase -7 and FN deposition inh 7.
Screening C[C@H](CO)N1C[C@H](C)[C@@H](CN(C)Cc2cccc(C(F)(F)F)c2)OCc2ccccc2-c2ccccc2C1=O returned FN deposition inh -5.

Screening data deposited in PubChem BioAssay by several laboratories.
